According to ChEMBL document CHEMBL2034857, “Discovery of the macrocycle (9E)-15-(2-(pyrrolidin-1-yl)ethoxy)-7,12,25-trioxa-19,21,24-triaza-tetracyclo[18.3.1.1(2,5).1(14,18)]hexacosa-1(24),2,4,9,14(26),15,17,20,22-nonaene (SB1578), a potent inhibitor of janus kinase 2/fms-like tyrosine kinase-3 (JAK2/FLT3) for the treatment of rheumatoid …” (J Med Chem, 2012):
In brackets after ≈: the same amount, converted by molar mass. Blank lines part the entries; values can stand above or below the molecule they belong to.

Legend:
Mus musculus [1] = experiment: Antiarthritic activity in po dosed B10/R3 mouse immunized with bovine type2 collagen in Freund's complete adjuvant assessed as inhibition of increase in clinical arthritic scores administered bid for 10 days measured for 10 days; type: functional, organism-based
[2] = Selectivity ratio of IC50 for recombinant CDK2 to IC50 for recombinant JAK2
[3] = Selectivity ratio of IC50 for recombinant JAK1 to IC50 for recombinant JAK2
[4] = Selectivity ratio of IC50 for recombinant JAK3 to IC50 for recombinant JAK2
Mus musculus [5] = experiment: Antiarthritic activity in B10/R3 mouse immunized with bovine type2 collagen in Freund's complete adjuvant assessed as inhibition of increase in clinical arthritic scores at 0.1 mg/kg, po administered bid for 10 days measured for 10 days; type: functional; conditions: B10/R3, 240 h
[6] = Thermodynamic solubility of the compound at pH 7; type: physicochemical; conditions: buffer, read-out: Therm_solubility
Procedure, shortened: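 The citrate salt (~5 mg) was made up at 5 mg/mL in pH-buffered solution, in triplicate. It was shaken 24 h at 600 rpm at room temperature, filtered (0.4 μm) and the final pH recorded. The filtrate was diluted in acetonitrile/water (1:1), centrifuged and quantified by HPLC-UV. Two determinations were made on two different batches.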

Structure (SMILES): C1=C/COCc2cc(ccc2OCCN2CCCC2)Nc2nccc(n2)-c2ccc(o2)COC/1 (mixture of isomers)
inhibition (Mus musculus [1]): Dose-dependent effect | Ratio IC50 [2]: 152 | Ratio IC50 [3]: 58 | Ratio IC50 [4]: 93

Structure (SMILES): C[C@@H]1C[C@H]2[C@@H]3CCC4=CC(=O)C=C[C@]4(C)[C@@]3(F)[C@@H](O)C[C@]2(C)[C@@]1(O)C(=O)CO [DEXAMETHASONE]
inhibition in vivo at 0.1 mg/kg (Mus musculus [5]): 63%

solubility thermodynamic [6]: 150 µg/mL (≈ 317 µM)
Structure (SMILES): C1=C/COCc2cc(ccc2OCCN2CCCC2)Nc2nccc(n2)-c2cccc(c2)COC/1 [PACRITINIB]
